High-throughput results (PubChem)
The list is not random: actives were taken first. Their share in the collection is about 2.7%.
CSN deneddyl inh: CSN deneddylation inhibition; Q92905; Purified CSN, SCF-Nedd8-OG deneddylation, fluorescence polarization; inhibition, % at 12.5 µM; 360,000 tested, 0.38% active;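 active means pattern-corrected inhibition above about 35%, with an unprinted fluorescence ratio check between 0.5 and 1.5, limit read from the data, passing the limit was not always enough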;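 further: 0% = enzyme with substrate and 100% = substrate without enzyme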
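Assay system: HEK293T-derived human Csn5 enzyme; quantity: 0.24 nM enzyme; medium: Tris/NaCl/DTT buffer, pH 7.5; also added: substrate SCFSkp2-Nedd8OG, 10 nM; doses: 12.5 µM compound; schedule: 90 min reaction at room temperature; signal: FP; read-out: % inhibition of substrate cleavage by Csn5; benchmarks: substrate-only high control, full reaction low control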
TPT1 inhibitor: blocks Candida albicans tRNA 2'-phosphotransferase. inhibition, % at 5 µM. 300,000 tested, 0.81% active. AID 1962. recombinant caTPT1, FP RNA substrate dephosphorylation;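 active means inhibition above the mean of all tested compounds plus 3 SD, set per screening campaign, cut at about 24% in these data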;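 further: plate controls were DMSO alone for no effect and ferristatin control at 100 nM for full effect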
NadD inh: NadD (S. aureus) enzyme inhibition; purified NadD enzyme, colorimetric absorbance read-out; inhibition, % at 20 µM; 360,000 tested, 0.78% active; AID 602399; in the data active means inhibition above about 26%
PP1 inh: counter-screen for PP5 inhibitors: inhibitors of human PP1-alpha; P62136; 320,000 tested, 0.9% active; inhibition, % at 6.7 µM; purified PP1alpha, OMFP fluorescence;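 active means inhibition above the mean inhibition of all tested compounds plus 3 SD, computed separately for each screening campaign, cut at about 15% in these data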
HNF4A DNA FP: change in binding of human HNF4 alpha to DNA; P41235; HNF4a-FITC DNA binding, fluorescence polarization, 1 h; activity change, % at 10 µM; 360,000 tested, 0.3% active; AID 1224865; in the data active means activity change above about 30%, passing the limit was not always enough
Rpn11 block: inhibitors of human proteasome Rpn11; O00487; human 26S proteasome, Ub4-pepOG fluorescence polarization; 20S core pre-blocked with epoxomicin; inhibition, % at 20 µM; 360,000 tested, 0.59% active;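 active means inhibition at 20 µM, scaled to each plate's controls, above about 33%, limit read from the data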
Target sequence (O00487 whole entry, looked up): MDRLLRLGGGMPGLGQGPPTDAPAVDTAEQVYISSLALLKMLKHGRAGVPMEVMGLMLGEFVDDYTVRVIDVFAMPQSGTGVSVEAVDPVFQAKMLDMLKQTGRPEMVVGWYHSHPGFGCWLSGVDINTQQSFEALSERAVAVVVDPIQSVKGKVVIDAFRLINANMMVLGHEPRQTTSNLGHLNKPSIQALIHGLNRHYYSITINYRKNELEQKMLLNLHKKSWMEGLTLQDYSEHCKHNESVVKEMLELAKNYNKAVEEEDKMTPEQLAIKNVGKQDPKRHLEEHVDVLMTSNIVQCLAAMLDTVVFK
NadD conf: NadD (S. aureus) inhibition, single concentration confirmation; shares compounds with NadD inh; purified S. aureus NadD, colorimetric enzyme assay; inhibition, % at 20 µM; 2,000 tested, 13% active; AID 624309; in the data active means inhibition mostly above about 42%, no sharp cut-off; inactive means mostly below about 42%
Starred values were filed as active, the others as inactive; . = no result given.

SMILES | CSN deneddyl inh | TPT1 inhibitor | NadD inh | PP1 inh | HNF4A DNA FP | Rpn11 block | NadD conf
COc1ccc(OC)c(S(=O)(=O)Nc2cccc(-c3ccc(N4CCCCCC4)nn3)c2)c1 | 0 | -2 | 36* | 10 | -2 | 8 | 30
CN(C)/C=C1\C(=O)N(c2ccc(Cl)c(Cl)c2)CS1(=O)=O | 0 | -2 | 33* | -2 | -3 | 4 | -1
COc1ccc(CCN(C)C(=O)c2ccc(S(=O)(=O)Nc3ccccc3F)cc2)cc1OC | -2 | 0 | -9 | -1 | -6 | -8 | .
Cc1cc(C)c2oc(-c3ccc(C)c(NC(=S)NC(=O)/C=C/c4ccco4)c3)nc2c1 | 14 | -3 | 35* | 7 | 1 | 12 | -2
CC(NC(=O)COC(=O)c1ccc([N+](=O)[O-])o1)c1ccccc1 (centres undefined) | 4 | . | 0 | . | -4 | -1 | .
O=C(NCc1nc2ccccc2[nH]1)C1=C[C@H](c2csc3ccccc23)C[C@H](OCc2ccc(CO)cc2)O1 | 114 | 2 | 32* | 5 | 4 | 15 | 45
CCc1cccc2c1NC(=O)C21N2CCCC2C(C(=O)c2ccc3ccccc3c2)C12C(=O)Nc1ccccc12 (centres undefined) | -6 | 0 | 39* | 6 | 4 | 17 | 52*
Cc1cc(Cn2nc(C(=O)NCc3cccc(Br)c3)cc2-c2ccccc2)on1 | 5 | 0 | -5 | 5 | -1 | 2 | .
Cc1cc2nc(-c3ccc(Cl)cc3)c(CC(C)(C)C)n2c(C)c1Br | -6 | . | 9 | . | -3 | 4 | .
COc1ccc2cc3[n+](cc2c1O)CCc1cc2c(cc1-3)OCO2 | 6 | . | 41* | . | -34 | . | 32
O=[N+]([O-])c1cccc(SSc2cccc([N+](=O)[O-])c2)c1 | 0 | . | 44* | . | -4 | 4 | 58*
CCN(CC)C(=O)COC(=O)c1cc(-c2ccco2)nc2ccccc12 | 18 | . | 31* | . | -44 | -17 | 21
CCOC(=O)Nc1ccc2c(CN3CCN(S(=O)(=O)c4ccc(C(C)C)cc4)CC3)cc(=O)oc2c1 | 5 | . | 50* | -2 | 4 | 6 | 6
CSCC[C@H](NC(=O)[C@@H]1CSC2c3ccccc3C(=O)N21)C(=O)NCc1ccco1 (some centres undefined) | 3 | -4 | -5 | 8 | -1 | 4 | .
COc1ccc(Cl)cc1NC(=O)CC1S/C(=N/N=C2CCCCCC2)NC1=O (centres undefined) | -1 | -1 | 7 | -5 | -4 | 7 | .
Cc1cc([N+](=O)[O-])ccc1-c1ccc(/C=N/NC(=O)c2ccc(Br)o2)o1 | 7 | 4 | 31* | 11 | 16 | 32 | 9
CCOc1cccc(=O)c2c(C)n(CC(=O)c3ccccc3)c(C)c12 | -1 | 21 | 48* | -1 | -3 | 19 | 26
Cc1cc(=O)n2[nH]c(N)c(N=Nc3ccccc3)c2n1 | -2 | 1 | 4 | 1 | -1 | -2 | .
COc1ccc(-c2csc3ncnc(N4CCN(S(=O)(=O)c5cccc(C(F)(F)F)c5)CC4)c23)cc1 | 3 | 0 | 17 | 1 | 6 | 8 | .
CN(CCc1ccccc1)C(=O)c1ccc(NC(=O)Cc2ccc(NC(=O)C3CCN(C(=O)CCc4ccccc4)CC3)cc2)cc1 | 0 | . | 9 | . | 4 | 20 | .
O=C(NCc1nc2ccccc2[nH]1)C1=C[C@@H](c2ccc(Br)cc2)C[C@@H](OCc2ccc(CO)cc2)O1 | 5 | 3 | 26 | 3 | -1 | 4 | .
O=C(Nc1cc(Br)ccc1O)c1cc(-c2ccco2)on1 | 12 | 6 | 29* | 9 | 2 | 13 | 11
CC(C)C[C@H]1CNC(=S)N1C[C@H]1CCCN1C[C@H](Cc1ccc(O)cc1)N1C[C@H](Cc2ccccc2)N(CC2CCCCC2)C1=S | 2 | . | 9 | . | 2 | -42 | .
CC/C(C)=N/Nc1nc(-c2cc3cccc(OC)c3oc2=O)cs1 | -3 | 4 | 51* | -3 | -4 | -1 | 30
Cc1ccc(NC(=O)c2ccc(N/N=C/c3cccc(O)c3)c([N+](=O)[O-])c2)cc1 | 13 | 0 | 36* | -2 | 7 | 12 | 6
